The values that follow come from ChEMBL document CHEMBL2406967, “Contribution of Cage-Shaped Structure of Physalins to Their Mode of Action in Inhibition of NF-κB Activation” (ACS Med Chem Lett, 2013).

The source made the active and inactive calls. The rule behind the calls is not given here.

Test [1] in a line: Inhibition of TNFalpha-induced NF-kappaB activation (unknown origin) expressed in human HeLa cells pretreated 30 mins before TNFalpha addition after 7 hrs by luciferase reporter gene assay. It is filed as cell-based. The method in brief:
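HeLa cells stably transfected with an NF-κB reporter construct, stimulated with TNF-α; IC50 values are means of three independent experiments, with standard deviation.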
Background: Reporter assays use an easily measured gene product as a stand-in for the process of interest.

The test system of test [2] is HeLa. The test can be described thus: Inhibition of NF-kappaB (unknown origin) expressed in human HeLa cells assessed as inhibition of TNFalpha-induced RelA nuclear translocation pretreated 30 mins before TNFalpha addition measured after 15 mins by Western blot analysis. For orientation: Immunoblotting shows a protein as a band on a membrane.
Test [3] has as its system HeLa. Description: Inhibition of NF-kappaB (unknown origin) expressed in human HeLa cells assessed as inhibition of TNFalpha-induced p50 nuclear translocation pretreated 30 mins before TNFalpha addition measured after 15 mins by Western blot analysis.
The target of test [4] is T1, NF-kappa-B inhibitor alpha (Homo sapiens) (UniProt P25963).
T1 sequence (whole entry): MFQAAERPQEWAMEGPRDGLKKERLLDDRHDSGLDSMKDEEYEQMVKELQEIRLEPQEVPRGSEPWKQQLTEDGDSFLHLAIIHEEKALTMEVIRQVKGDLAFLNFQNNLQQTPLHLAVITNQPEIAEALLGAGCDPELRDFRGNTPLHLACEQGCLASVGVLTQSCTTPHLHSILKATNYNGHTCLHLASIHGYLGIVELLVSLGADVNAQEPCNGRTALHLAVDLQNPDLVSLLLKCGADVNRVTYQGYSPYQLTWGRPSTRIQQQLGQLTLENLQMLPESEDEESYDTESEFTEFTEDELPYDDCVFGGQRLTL
The test can be described thus: Inhibition of TNFalpha-induced IkappaBalpha (unknown origin) degradation expressed in human HeLa cells at 50 uM pretreated […] before TNFalpha addition […] by ELISA. It is filed as cell-based. Background: An ELISA detects its analyte on a solid surface through an enzyme-linked reagent.

Test [5] concerns HeLa. Description: Ratio of IC50 for TNFalpha-induced NF-kappaB (unknown origin) activation expressed in human HeLa cells to IC50 for TNFalpha-induced IkappaBalpha (unknown origin) phosphorylation expressed in human HeLa cells. It is filed as cell-based.
The test system of test [6] is HeLa. Description: Inhibition of NF-kappaB (unknown origin) expressed in human HeLa cells assessed as inhibition of TNFalpha-induced DNA binding of p50 pretreated 30 mins before TNFalpha addition measured after 30 mins by EMSA.
In test [7] the test system is HeLa. Description: Inhibition of NF-kappaB (unknown origin) expressed in human HeLa cells assessed as inhibition of TNFalpha-induced DNA binding of RelA pretreated 30 mins before TNFalpha addition measured after 30 mins by EMSA.
For test [8], the system named is HeLa. Description: Inhibition of NF-kappaB (unknown origin) expressed in human HeLa cells assessed as inhibition of TNFalpha-induced RelA nuclear translocation at 100 uM […] by Western blot analysis. The class given is cell-based. In a few lines:
(§1)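 HeLa cells pretreated 30 min with a range of compound concentrations or DMSO, then stimulated with TNF-α (50 ng/mL) for 15 min. Cytoplasmic and nuclear fractions were immunoblotted for RelA and p50. Tubulin marked the cytoplasmic fraction and PARP the nuclear fraction.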

Test [9] relates to HeLa. Description: Inhibition of NF-kappaB (unknown origin) expressed in human HeLa cells assessed as inhibition of TNFalpha-induced p50 nuclear translocation at 100 uM […] by Western blot analysis. The class given is cell-based. The method in brief:
as §1

One may read the IC50 as the point on the concentration scale where inhibition reaches its midpoint. Turning to `CC1=C(C)C(=O)O[C@@H]([C@](C)(O)C2=CC[C@@]3(O)[C@@H]4CC=C5CC=CC(=O)[C@]5(C)[C@H]4CC[C@]23C)C1`, the IC50 in [1] was found to be 20.8 µM.

With `CC1=C(C)C(=O)O[C@@H]([C@](C)(O)[C@H]2CC[C@@]3(O)[C@@H]4CC=C5CC=CC(=O)[C@]5(C)[C@H]4CC[C@]23C)C1`, the IC50 in test [1] amounted to 20.7 µM.

The term inhibition denotes the change of the read-out against control, counted positive when it falls. On to `C=C1C(=O)O[C@@H]2C[C@@]1(C)[C@@H]1C(=O)[C@]3(O)O[C@]14[C@@]2(C)OC(=O)[C@@]4(O)CC[C@H]1[C@H]3CC=C2CC=CC(=O)[C@@]21C`, for which the inhibition result with HeLa [2] was “Dose-dependent effect”; with HeLa [3], “Dose-dependent effect”; in test [4] it was 0.8%. The concentration for half-maximal inhibition (IC50) in test [1] was determined as 6.54 µM.

As for `C[C@]12C(=O)C=CCC1=C[C@@H](O)[C@@H]1[C@@H]2CC[C@@]2(O)C(=O)O[C@@]3(C)[C@H]4C[C@]5(C)[C@@H](CO[C@@]16O[C@]23[C@H]5C6=O)C(=O)O4`, the inhibition in test [4] was -3.8%. Also, the IC50 in test [1] stood at 11.4 µM.

For `C[C@]12C(=O)C=CCC1=CC[C@@H]1[C@@H]2CC[C@]2(O)C(=O)O[C@@]3(C)[C@H]4C[C@@](C)([C@@H]5C(=O)[C@]1(O)O[C@@]532)[C@](C)(O)C(=O)O4`, in test [1], the IC50 is above 50 µM.

As to `C[C@H]1C(=O)OC[C@H]1C[C@@H](O)[C@](C)(O)[C@]1(O)CC[C@@]2(O)[C@@H]3CC=C4CC=CC(=O)[C@]4(C)[C@H]3CC[C@]12C`, in test [1], the IC50 was 33.2 µM.

As for `C[C@H]1C(=O)OC[C@H]1C[C@@H](O)[C@](C)(O)[C@@]1(O)CC[C@@]2(O)[C@@H]3CC=C4CC=CC(=O)[C@]4(C)[C@H]3CC[C@]12C`, the IC50 in [1] came out at 32.4 µM.

For the compound `C#C[C@]12O[C@H]3OC[C@H]4C(=O)O[C@H](C[C@@]4(C)[C@@H]1C3=O)[C@]2(C)O`, the IC50 in [1] is 104 µM.

Regarding `C[C@@]12C[C@H]3OC(=O)[C@@H]1CO[C@@H]1O[C@@]4([C@H](O)C(=O)O[C@@]34C)[C@H]2C1=O`, the half-maximal inhibitory concentration (IC50) in [1] is above 200 µM.

For `CC(=O)O[C@@H]1C(=O)O[C@@]2(C)[C@H]3C[C@]4(C)[C@@H](CO[C@@H]5O[C@]12[C@H]4C5=O)C(=O)O3`, in [1], the 50% inhibitory concentration (IC50) was above 200 µM.

Regarding `C[C@@]12C[C@H]3OC(=O)[C@@H]1CO[C@@H]1O[C@@]4([C@H](OCc5ccccc5)C(=O)O[C@@]34C)[C@H]2C1=O`, the IC50 in [1] was found to be 43.6 µM.

On to `C=C1C(=O)O[C@@H]2C[C@@]1(C)[C@@H]1C(=O)[C@@H](O)O[C@@]13[C@H](OCc1ccccc1)C(=O)O[C@@]23C`, for which the IC50 in [1] is 85.8 µM.

Take `C[C@@]12C[C@H]3OC(=O)[C@]1(O)CO[C@]14O[C@@]5([C@H]2C1=O)[C@@]3(C)OC(=O)[C@@]5(O)CC[C@H]1[C@H]4C[C@H]2O[C@]23CC=CC(=O)[C@]13C` [25-HYDROXY PHYSALIN F]: the Ratio IC50 with HeLa [5] is 10. The inhibition in test [4] came out at 29%. Moreover, the 50% inhibitory concentration (IC50) in test [1] turned out to be 4.38 µM.

For `C[C@@]12C[C@H]3OC(=O)[C@]1(O)CO[C@]14O[C@@]5([C@H]2C1=O)[C@@]3(C)OC(=O)[C@@]5(O)CC[C@H]1[C@H]4C[C@@H]2O[C@@]23CC=CC(=O)[C@]13C` [25-HYDROXY PHYSALIN J], the IC50 in test [1] is above 50 µM.

As to `C=C1C(=O)O[C@@H]2C[C@@]1(C)[C@@H]1C(=O)[C@]3(O)O[C@]14[C@@]2(C)OC(=O)[C@@]4(O)CC[C@H]1[C@H]3[C@H](O)C=C2CC=CC(=O)[C@@]21C` [PHYSALIN A], the inhibition in test [4] was -3.4%. For the same compound, in test [1], the IC50 came out at 22.7 µM.

With `C[C@]12C(=O)C=CCC1=CC[C@@H]1[C@@H]2CC[C@]2(O)C(=O)O[C@@]3(C)[C@H]4C[C@]5(C)[C@@H](CO[C@@]16O[C@@]32[C@H]5C6=O)C(=O)O4` [PHYSALIN B], the inhibition result in the test with HeLa [6] was “Dose-dependent effect”; with HeLa [2], “Dose-dependent effect”; with HeLa [3], “Dose-dependent effect”; in [4], 7%; in the test on HeLa [7], “Dose-dependent effect”. Moreover, in [1], the concentration for half-maximal inhibition (IC50) came out at 6.07 µM.

Take `C[C@@]12C[C@H]3OC(=O)[C@@H]1CO[C@]14O[C@]5([C@H]2C1=O)[C@@](O)(CC[C@H]1[C@H]4C[C@H]2O[C@]24CC=CC(=O)[C@]14C)C(=O)O[C@@]35C` [PHYSALIN F]: the Ratio IC50 in the test with HeLa [5] was found to be 10. The inhibition in test [4] worked out at 45.2%. Besides, the IC50 in test [1] was found to be 2.53 µM.

`C[C@@]12C[C@H]3OC(=O)[C@@H]1CO[C@@]14O[C@]5(C2C1=O)[C@@](O)(CC[C@H]1[C@H]4C[C@@H]2O[C@@]24CC=CC(=O)[C@]14C)C(=O)O[C@@]35C` [PHYSALIN J]: the IC50 in [1] was found to be 36.2 µM.

`C[C@@H]1C(=O)O[C@@H]2C[C@@]1(C)[C@@H]1C(=O)[C@]3(O)O[C@]14[C@@]2(C)OC(=O)[C@@]4(O)CC[C@H]1[C@H]3[C@H](O)C=C2CC=CC(=O)[C@@]21C` [PHYSALIN O]: the IC50 in test [1] was above 50 µM.

As for `CC1=C(C)C(=O)O[C@@H]([C@](C)(O)[C@]2(O)CC[C@@]3(O)[C@@H]4C[C@H]5O[C@]56CC=CC(=O)[C@]6(C)[C@H]4CC[C@]23C)C1` [WITHANOLIDE E], in the test on HeLa [5], the Ratio IC50 came out at 10. In addition, in test [4], the inhibition was found to be 46.8%. Besides, the IC50 in test [1] was 0.98 µM.

With `CC1=C(C)C(=O)O[C@@H]([C@](C)(O)[C@]2(O)CC[C@@]3(O)[C@@H]4CC=C5CC=CC(=O)[C@]5(C)[C@H]4CC[C@]23C)C1` [WITHANOLIDE F], the inhibition entry in the test with HeLa [6] and in the test with HeLa [7] was “Dose-dependent effect” throughout. Moreover, the inhibition entry in the test on HeLa [8] and with HeLa [9] was “Active” in each case. In addition, the IC50 in test [1] was 2 µM.
